According to ChEMBL document CHEMBL1132476, “Design and synthesis of novel alpha(1)(a) adrenoceptor-selective antagonists. 1. Structure-activity relationship in dihydropyrimidinones” (J Med Chem, 1999):
Where “and” joins values, the source holds several entries; their conditions need not be identical. Equal values may be shown once.

How the values were obtained:
[1] = biological target: T1, Alpha-1D adrenergic receptor (Homo sapiens, UniProt P25100); assay: In vitro binding affinity against Alpha-1D adrenergic receptor of cloned human receptor.
T1 sequence (P25100 whole entry): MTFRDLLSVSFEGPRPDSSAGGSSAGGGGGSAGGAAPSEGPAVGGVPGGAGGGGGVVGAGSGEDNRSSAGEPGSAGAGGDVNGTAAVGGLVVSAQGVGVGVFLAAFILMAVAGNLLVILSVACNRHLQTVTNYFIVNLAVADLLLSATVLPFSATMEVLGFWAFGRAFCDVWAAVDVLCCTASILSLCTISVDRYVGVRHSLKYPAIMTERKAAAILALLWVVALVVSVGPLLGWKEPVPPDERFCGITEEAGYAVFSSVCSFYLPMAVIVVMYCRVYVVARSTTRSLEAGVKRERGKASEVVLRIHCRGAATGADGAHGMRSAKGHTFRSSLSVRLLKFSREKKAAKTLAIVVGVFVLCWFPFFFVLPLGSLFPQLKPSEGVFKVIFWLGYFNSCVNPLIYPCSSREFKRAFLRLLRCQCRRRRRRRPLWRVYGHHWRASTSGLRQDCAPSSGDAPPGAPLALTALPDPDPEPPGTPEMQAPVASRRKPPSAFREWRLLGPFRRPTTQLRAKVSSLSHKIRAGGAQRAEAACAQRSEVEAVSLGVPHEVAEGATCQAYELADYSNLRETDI

[2] = biological target: T2, Alpha-1B adrenergic receptor (Homo sapiens, UniProt P35368); assay: In vitro binding affinity against Alpha-1B adrenergic receptor of cloned human receptor.
T2 sequence (P35368 whole entry): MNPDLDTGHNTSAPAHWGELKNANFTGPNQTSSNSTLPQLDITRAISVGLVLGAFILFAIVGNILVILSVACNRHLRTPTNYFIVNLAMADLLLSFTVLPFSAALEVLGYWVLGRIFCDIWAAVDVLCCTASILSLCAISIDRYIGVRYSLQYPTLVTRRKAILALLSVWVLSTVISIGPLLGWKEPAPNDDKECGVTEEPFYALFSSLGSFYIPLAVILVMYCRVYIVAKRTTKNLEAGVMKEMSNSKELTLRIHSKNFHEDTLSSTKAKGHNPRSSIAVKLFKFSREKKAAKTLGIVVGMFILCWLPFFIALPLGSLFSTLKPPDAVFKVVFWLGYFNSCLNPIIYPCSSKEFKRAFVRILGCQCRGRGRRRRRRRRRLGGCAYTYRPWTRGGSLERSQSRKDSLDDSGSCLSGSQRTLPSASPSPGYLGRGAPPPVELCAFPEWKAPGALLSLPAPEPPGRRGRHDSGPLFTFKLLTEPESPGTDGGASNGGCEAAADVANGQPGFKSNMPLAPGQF

[3] = biological target: T3, Alpha-1A adrenergic receptor (Homo sapiens, UniProt P35348); assay: In vitro binding affinity against Alpha-1A adrenergic receptor of cloned human receptor.
T3 sequence (P35348 whole entry): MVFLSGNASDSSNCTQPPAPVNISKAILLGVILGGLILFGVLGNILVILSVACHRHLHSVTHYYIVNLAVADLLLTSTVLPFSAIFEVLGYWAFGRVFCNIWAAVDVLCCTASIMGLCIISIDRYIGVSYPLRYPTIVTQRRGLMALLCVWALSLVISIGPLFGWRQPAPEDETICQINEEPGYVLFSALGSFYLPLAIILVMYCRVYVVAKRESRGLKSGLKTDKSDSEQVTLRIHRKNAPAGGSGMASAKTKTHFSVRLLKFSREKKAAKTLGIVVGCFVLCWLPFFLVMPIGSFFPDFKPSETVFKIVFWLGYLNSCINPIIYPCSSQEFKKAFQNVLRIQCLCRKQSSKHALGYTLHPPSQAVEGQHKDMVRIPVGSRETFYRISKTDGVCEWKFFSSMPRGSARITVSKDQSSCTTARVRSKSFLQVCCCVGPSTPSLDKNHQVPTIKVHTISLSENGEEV

[4] = biological target: T4, Alpha-1A adrenergic receptor (Rattus norvegicus, UniProt P43140); assay: In vitro binding affinity against Alpha-1A adrenergic receptor in isolated prostate tissue of rat; assay type: tissue-based, Prostate gland
T4 sequence (P43140 whole entry): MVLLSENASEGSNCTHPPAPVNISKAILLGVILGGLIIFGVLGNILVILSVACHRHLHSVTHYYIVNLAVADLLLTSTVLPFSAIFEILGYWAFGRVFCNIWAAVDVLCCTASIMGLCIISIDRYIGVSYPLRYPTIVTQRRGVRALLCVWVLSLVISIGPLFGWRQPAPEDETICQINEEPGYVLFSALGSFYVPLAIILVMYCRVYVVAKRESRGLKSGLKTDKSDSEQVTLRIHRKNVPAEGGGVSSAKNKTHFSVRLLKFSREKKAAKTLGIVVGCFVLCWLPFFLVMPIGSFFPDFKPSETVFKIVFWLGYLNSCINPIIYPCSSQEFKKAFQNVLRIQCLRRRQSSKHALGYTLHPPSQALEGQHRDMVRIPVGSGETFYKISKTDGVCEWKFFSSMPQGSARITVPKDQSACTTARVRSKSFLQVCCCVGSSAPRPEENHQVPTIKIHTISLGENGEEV

Canis familiaris = organism: Canis familiaris; assay: Antagonism against phenylephrine induced contractions in isolated prostate tissue of dog; assay type: functional, Canis lupus familiaris, Prostate gland
Method in brief: (§1)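 Isolated prostate strips (rat or dog) contracted with phenylephrine as agonist. Antagonist potency is expressed as Kb, derived from the shift in the agonist response by a previously published method.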

Rattus norvegicus = organism: Rattus norvegicus; assay: Antagonism against phenylephrine induced contractions in isolated prostate tissue of rat; assay type: functional, Prostate gland
Method in brief: as §1

Homo sapiens = organism: Homo sapiens; assay: Antagonism against phenylephrine induced contractions in isolated prostate tissue of human; assay type: functional; settings: Prostate gland

| Structure (SMILES) | Ki [1] | Ki [2] | Ki [3] | Ki [4] [nM] | Kb (Canis familiaris) [nM] | Kb (Rattus norvegicus) [nM] | Kb (Homo sapiens) [nM] |
| --- | --- | --- | --- | --- | --- | --- | --- |
| COC(=O)C1=C(C)NC(=O)N(C(=O)NCCCN2CCC(C(=O)OC)(c3ccccc3)CC2)C1c1cccc(F)c1 (centres undefined) | 150 nM | 67 nM | 1.5 nM |  |  |  |  |
| COC(=O)C1=C(C)NC(=O)N(C(=O)NCCCN2CCC(c3ccccc3)(c3ccccc3)CC2)C1c1ccc([N+](=O)[O-])cc1 (centres undefined) | 120 nM | 27 nM | 5 nM |  |  |  |  |
| COC(=O)C1=C(C)NC(=O)N(C(=O)NCCCN2CCC(C(=O)OC)(c3ccccc3)CC2)C1c1ccc(C)cc1 (centres undefined) | 220 nM | 77 nM | 8 nM |  |  |  |  |
| COC(=O)C1=C(C)NC(=O)N(C(=O)NCCCN2CCC(C(=O)OC)(c3ccccc3)CC2)C1c1ccc(F)cc1F (centres undefined) | 180 nM | 88 nM | 0.2 nM |  |  |  |  |
| COC(=O)C1=C(C)NC(=O)N(C(=O)NCCCN2CCC(C(=O)OC)(c3ccccc3)CC2)C1c1ccc(F)cc1 (centres undefined) | 180 nM | 78 nM | 1.2 nM |  |  |  |  |
| CCC1=C(C(=O)OC)C(c2ccc([N+](=O)[O-])cc2)N(C(=O)NCCCN2CCC(C(=O)OC)(c3ccccc3)CC2)C(=O)N1 (centres undefined) | 87 nM | 37 nM | 0.8 nM |  |  |  |  |
| COC(=O)C1(c2ccccc2)CCN(CCCNC(=O)N2C(=O)NC(C)=C(C(N)=O)C2c2ccc([N+](=O)[O-])cc2)CC1 (centres undefined) | 140 nM | 100 nM | 0.7 nM |  |  |  |  |
| CCOC(=O)C1=C(C)NC(=O)N(C(=O)NCCCN2CCC(C(=O)OC)(c3ccccc3)CC2)C1c1ccc([N+](=O)[O-])cc1 (centres undefined) | 91 nM | 15 nM | 0.3 nM |  |  |  |  |
| CCC1=C(C(N)=O)C(c2ccc([N+](=O)[O-])cc2)N(C(=O)NCCCN2CCC(C(=O)OC)(c3ccccc3)CC2)C(=O)N1 (centres undefined) |  |  |  | 0.58 | 0.85 | 2 | 0.04 |
| COC(=O)C1=C(C)NC(=O)N(C(=O)NCCCN2CCC(C(=O)OC)(c3ccccc3)CC2)C1c1ccc([N+](=O)[O-])cc1 (centres undefined) | 180 nM and 100 nM and 80 nM | 81 nM and 28 nM and 19 nM | 0.4 nM and 0.5 nM and 2.1 nM |  |  |  |  |
| COC(=O)C1=C(C)NC(=O)N(C(=O)NCCCN2CCC(C(=O)OC)(c3ccccc3)CC2)C1c1cccc(Cl)c1 (centres undefined) | 180 nM | 50 nM | 1.1 nM |  |  |  |  |
| COC(=O)C1=C(C)NC(=O)N(C(=O)NCCCN2CCC(C(=O)OC)(c3ccccc3)CC2)C1c1ccc2nonc2c1 (centres undefined) | 93 nM | 27 nM | 0.1 nM |  |  |  |  |
| CCC1=C(C(=O)NC)C(c2ccc([N+](=O)[O-])cc2)N(C(=O)NCCCN2CCC(C(=O)OC)(c3ccccc3)CC2)C(=O)N1 (centres undefined) | 398 nM | 139 nM | 1.2 nM |  |  |  |  |
| CNC(=O)C1=C(C)NC(=O)N(C(=O)NCCCN2CCC(C(=O)OC)(c3ccccc3)CC2)C1c1ccc([N+](=O)[O-])cc1 (centres undefined) | 270 nM | 100 nM | 2.1 nM |  |  |  |  |
| COC(=O)C1=C(C)NC(=O)N(C(=O)NCCCN2CCC(C(=O)OC)(c3ccccc3)CC2)C1c1cccc(C)c1 (centres undefined) | 320 nM | 110 nM | 1.8 nM |  |  |  |  |
| COC(=O)C1(c2ccccc2)CCN(CCCNC(=O)N2C(=O)NC(C)=C(C(=O)O)C2c2ccc([N+](=O)[O-])cc2)CC1 (centres undefined) | 2600 nM | 1600 nM | 10 nM |  |  |  |  |
| COC(=O)C1=C(C)NC(=O)N(C(=O)NCCCN2CCC(C(=O)OC)(c3ccccc3)CC2)C1c1ccc(Cl)cc1 (centres undefined) | 170 nM | 48 nM | 4.5 nM |  |  |  |  |
| CCC1=C(C(N)=O)C(c2ccc(F)cc2F)N(C(=O)NCCCN2CCC(C(=O)OC)(c3ccccc3)CC2)C(=O)N1 (centres undefined) | 440 nM | 340 nM |  |  |  |  |  |
